From ChEMBL document CHEMBL1153963, “Phenanthrene-based tylophorine-1 (PBT-1) inhibits lung cancer cell growth through the Akt and NF-kappaB pathways” (J Med Chem, 2009)
Active and inactive are the calls of the source. The calls are words filed in the database; no cut-off is given here.

Tests used:
CL1-0 [1] = assay: Growth inhibition of human CL1-0 cells at >0.25 ug/mL; assay type: functional, cell-based
[2] = Cell cycle arrest in human CL1-0 cells assessed as accumulation at G2/M phase after 24 hrs by flow cytometry; assay type: functional, cell-based
In short: (§1)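 CL1-0 cells seeded at 2×10^5 per 60 mm dish, incubated 24 h, then exposed to various drug concentrations for 2, 6, 12, 16 or 24 h. Harvested cells fixed in cold 70% ethanol at 4 °C for 16 h, treated with RNase A (20 µg/mL, 37 °C, 30 min), stained with propidium iodide (50 µg/mL, 4 °C, 30 min), analysed at once by flow cytometry for phase distribution.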

[3] = Cell cycle arrest in human CL1-0 cells assessed as accumulation at S phase after 12 hrs by flow cytometry; assay type: functional, cell-based; in short: as §1
CL1-0 [4] = assay: Decrease in COX2 protein level in TNF-alpha-stimulated human CL1-0 cells by Western blot; assay type: functional, cell-based
In short: (§2)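 CL1-0 cells serum-starved overnight, pretreated with various drug concentrations, then stimulated with TNF-α for 4 h. Lysates (50 µg) resolved by 10% SDS-PAGE, blotted, probed with specific antibodies in TBS pH 7.5/0.05% Tween 20/5% milk, HRP secondaries, chemiluminescent film detection; a representative blot shown.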

A549 [5] = assay: Decrease in […] binding affinity to NF-kappaB response element on COX2 promoter in human A549 cells at >0.25 ug/mL by chromatin immunoprecipitation assay; assay type: functional, cell-based
In short: (§3)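 A549 cells, untreated or treated with drug plus TNF-α for 4 h, cross-linked with 1% formaldehyde (quenched with 0.125 M glycine), lysed, sonicated 12 W for 45 s, immunoprecipitated overnight at 4 °C with anti-RelA, anti-p50 or anti-RelB, collected on protein A/G beads. Cross-links reversed at 65 °C overnight; COX-2 promoter (nt -359 to +106) PCR-amplified 35 cycles, 2% agarose gel, input chromatin as control.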

[6] = Cell cycle arrest in human CL1-0 cells assessed as accumulation at G2/M phase after 16 hrs by flow cytometry; assay type: functional, cell-based; in short: as §1
[7] = Cell cycle arrest in human CL1-0 cells assessed as accumulation at S phase after 16 hrs by flow cytometry; assay type: functional, cell-based; in short: as §1
CL1-0 [8] = assay: Induction of apoptosis in human CL1-0 cells assessed as PARP1 cleavage by Western blot; assay type: functional, cell-based
[9] = Cell cycle arrest in human CL1-0 cells assessed as accumulation at G0/G1 phase after 16 hrs by flow cytometry; assay type: functional, cell-based; in short: as §1
CL1-0 [10] = assay: Effect on cyclin E protein expression in human CL1-0 cells at 0.5 ug/mL after 24 hrs by Western blot; assay type: functional, cell-based
In short: (§4)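 CL1-0 cells exposed to rising concentrations for 24 h, or to 0.5 µg/mL over a time course; 50 µg lysate resolved by 10% SDS-PAGE, blotted, probed with cyclin/CDK-inhibitor antibodies in TBS-Tween/5% milk, HRP secondary, chemiluminescent film detection.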

CL1-0 [11] = assay: Decrease in IkappaB protein level in TNF-alpha-stimulated human CL1-0 cells by Western blot; assay type: functional, cell-based; in short: as §2
A549 [12] = assay: Decrease in NF-kappaB1 binding affinity to NF-kappaB response element on COX2 promoter in human A549 cells by chromatin immunoprecipitation assay; assay type: functional, cell-based; in short: as §3
[13] = molecular target: T1, Inhibitor of nuclear factor kappa-B kinase subunit beta (Homo sapiens) (UniProt O14920); assay: Effect on IKK-beta activity in TNF-alpha-stimulated human CL1-0 cells by Western blot; assay type: cell-based; in short: as §2
T1 sequence (whole entry): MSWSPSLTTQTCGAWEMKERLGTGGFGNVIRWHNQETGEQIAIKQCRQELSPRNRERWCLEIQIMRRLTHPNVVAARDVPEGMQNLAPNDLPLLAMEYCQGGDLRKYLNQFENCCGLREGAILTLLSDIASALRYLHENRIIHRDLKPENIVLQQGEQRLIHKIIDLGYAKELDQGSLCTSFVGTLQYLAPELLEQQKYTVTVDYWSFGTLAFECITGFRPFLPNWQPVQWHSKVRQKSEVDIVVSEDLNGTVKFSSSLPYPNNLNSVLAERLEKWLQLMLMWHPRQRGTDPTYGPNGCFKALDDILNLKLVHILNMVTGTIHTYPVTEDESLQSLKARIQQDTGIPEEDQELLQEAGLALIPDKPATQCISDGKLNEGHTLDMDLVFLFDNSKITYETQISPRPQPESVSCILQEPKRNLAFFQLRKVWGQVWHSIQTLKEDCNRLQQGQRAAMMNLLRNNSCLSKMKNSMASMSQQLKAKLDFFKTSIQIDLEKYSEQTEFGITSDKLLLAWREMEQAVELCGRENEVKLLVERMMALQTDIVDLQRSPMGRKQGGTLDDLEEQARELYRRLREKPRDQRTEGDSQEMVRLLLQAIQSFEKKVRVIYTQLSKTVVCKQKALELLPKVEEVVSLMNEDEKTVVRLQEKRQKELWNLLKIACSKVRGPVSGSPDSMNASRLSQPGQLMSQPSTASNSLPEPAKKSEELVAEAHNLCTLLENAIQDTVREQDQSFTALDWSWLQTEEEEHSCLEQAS

CL1-0 [14] = assay: Induction of cyclin D1 protein accumulation in human CL1-0 cells at 0.5 ug/mL after 24 hrs by Western blot; assay type: functional, cell-based; in short: as §4
[15] = Cell cycle arrest in human CL1-0 cells assessed as increase in accumulation at G2/M phase by flow cytometry; assay type: functional, cell-based; settings: TDE = time-dependent effect; in short: as §1

For COc1ccc2c(CN3CCC(CO)CC3)cc3cc4c(cc3c2c1)OCO4, the Activity (CL1-0 [1]) was “Active”, the Activity [2] was 20.9% and the Activity [3] was 23.9%. For the same compound, the Activity (CL1-0 [4]) was “Active”, the Activity (A549 [5]) was “Active” and the Activity [6] was 33.6%. The Activity [7] was 34.1%, the Activity (CL1-0 [8]) was “Active” and the Activity [9] was 20.4%. For the same compound, the Activity (CL1-0 [10]) was “inactive”, the Activity (CL1-0 [11]) was “Active” and the Activity (A549 [12]) was “Active”. For the same compound, the Activity [13] was “inactive”, the Activity (CL1-0 [14]) was “Active” and the Activity [15] was “tde”.
